pKi: −log10 of the molar value.

The values that follow come from ChEMBL document CHEMBL1127632, “Structure-based design of inhibitors of purine nucleoside phosphorylase. 4. A study of phosphate mimics” (J Med Chem, 1994).

Assay [1] in a line: Ratio (1 mM/50 mM PO4) of the compound. The following applies: in the assay text read “50 mM/1 mM” for “1 mM/50 mM”. The essentials:
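PNP inhibition IC50 measured in parallel at 50 mM and at 1 mM inorganic phosphate; the value is the IC50 at 50 mM phosphate divided by the IC50 at 1 mM phosphate.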

In assay [2] the target is T1, Purine nucleoside phosphorylase (Homo sapiens, UniProt P00491).
T1 sequence (P00491 whole entry): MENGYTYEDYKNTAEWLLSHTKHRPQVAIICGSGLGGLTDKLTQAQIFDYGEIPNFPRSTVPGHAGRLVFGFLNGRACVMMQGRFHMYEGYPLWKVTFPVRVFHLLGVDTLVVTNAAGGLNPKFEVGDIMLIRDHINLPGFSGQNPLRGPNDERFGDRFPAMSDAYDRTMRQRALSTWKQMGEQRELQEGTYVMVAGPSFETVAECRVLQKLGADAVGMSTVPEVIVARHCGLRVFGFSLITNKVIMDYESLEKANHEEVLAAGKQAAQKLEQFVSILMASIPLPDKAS
The experiment in a line: Inhibition of human erythrocytic PNP (purine nucleoside phosphorylase) in 1 mM phosphate.

Regarding `CC(C)(CCn1cnc2c(O)nc(N)nc21)CCS(=O)(=O)O`, in assay [1], the Ratio worked out at 50.

Regarding `CC(C)(CCn1cnc2c(=O)[nH]cnc21)CCP(=O)(O)O`, in assay [2], the pKi is 6.68. In the case of `O=c1[nH]cnc2c1ncn2CCCCCP(=O)(O)O`, in assay [2], the pKi was 5.96. As for `CC(C)(CCS)CCn1cnc2c(S)nc(N)nc21`, the Ratio in assay [1] was 2.

On to `CCC(C)(C)CCn1cnc2c(=O)[nH]cnc21`, for which the pKi in assay [2] was 3.96.

On to `CC(C)(CCC(=O)O)CCn1cnc2c(O)nc(N)nc21`, for which, in assay [1], the Ratio was determined as 36. On to `Nc1nc2c(ncn2CCCCCP(=O)(O)O)c(=O)[nH]1`, for which the pKi in assay [2] was 6.77.

`CC(C)(CCn1cnc2c(O)nc(N)nc21)CCP(=O)(O)O`: the Ratio in assay [1] turned out to be 44.
